Only some compounds are listed: those with a hit (about 3.8% of all), similar ones and a draw of the others.
HCV NS3 hel inh – HCV NS3 helicase inhibition. actives 0.56% (n = 290,000). NS3 helicase DNA unwinding, Cy5 molecular beacon fluorescence. AID 1800. inhibition, % at 10.9 µM;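 active = inhibition above the mean of all tested compounds plus 3 SD, set per campaign, cut at about 35% in these data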
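Control set: DMSO versus 110 µM thioflavine S; Material: NS3 helicase fragment of HCV; Measured by: Cy5 fluorescence at 0 and 60 min, beacon hairpin quenching; Read-out basis: percent inhibition from t60/t0 fluorescence ratio; Times: reaction time 60 min, 25 °C; Repeats: single replicate; Compound dosing: single dose, 10.9 µM nominal final, DMSO 0.8% final.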
HSP90 inh – HSP90 refolding inhibition in rabbit reticulocyte lysate; luciferase refolding luminescence, 3 h; actives 0.91% (n = 290,000); AID 1789; inhibition, % at 5.6 µM;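 active = inhibition above the screen-wide mean plus 3 SD, computed separately per campaign, cut at about 16% in these data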;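 note: inhibitors lower the luminescence because luciferase stays unfolded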
Hep lipid drop – hepatic lipid droplet formation modulation. AML12 mouse hepatocytes, oleate lipid droplets, BODIPY imaging. inhibition, % at 6.5 µM. actives 0.4% (n = 240,000);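 active = lipid droplet intensity inhibited by at least 50%, with more than 500 cells counted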
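material = mouse AML12 hepatocyte cell line, fixed after treatment | also added = 100 µM oleic acid challenge | doses = compound at 6.5 µM only | schedule = overnight exposure | technique = Image-based BODIPY and DAPI two-channel analysis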
HSF1 activator – increases HSF-1 driven luciferase reporter signal; actives 1.7% (n = 300,000); activation, % at 9 µM; NIH3T3-HGL HSF-1 luciferase reporter, MG132, 8 h; 100% = twice DMSO control signal;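 active = mean replicate activation of at least 50% with a set share of replicates each reaching 50%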
HSF1 inh – HSF1 inhibition. NIH3T3-HGL HSE-luciferase, MG132-induced, luminescence 8 h; hits give low values. activity change, negative = inhibition, % at 7.5 µM (by protocol). actives 0.77% (n = 300,000). AID 2098;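 active = more than half of replicate wells show activity change below -50%, luminescence cut by over half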;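 note: luciferase reports HSF-1 transcriptional activity via heat shock element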
NS3 hel confirm – confirmation of Hepatitis C virus NS3 helicase inhibitors; NS3 helicase DNA unwinding, Cy5 molecular beacon fluorescence; shares compounds with HCV NS3 hel inh; AID 1943; actives 31% (n = 1,600); inhibition, % at 10.9 µM;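 active = inhibition above the mean of all tested compounds plus 3 SD, cutoff set per campaign, cut at about 36% in these data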
DNA FID counter – displaces DNA intercalator in HCV helicase counter-screen. shares compounds with HCV NS3 hel inh. DNA fluorescent intercalator displacement, fluorescence. inhibition, % at 7.9 µM. actives 4% (n = 1,600). AID 1945; in the data active = inhibition above about 37%;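 note: higher means more displacement of ethidium bromide from the DNA hairpin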
DNA FID DR – displaces fluorescent intercalator from DNA, HCV helicase counter-screen | shares compounds with HCV NS3 hel inh | IC50, µM | fluorescent intercalator displacement from DNA, fluorescence | 120 tested, under 10 active; call rule not given here
Numbers stand for hits; – = inactive; · = not tested or not shown.

SMILES | HCV NS3 hel inh | HSP90 inh | Hep lipid drop | HSF1 activator | HSF1 inh | NS3 hel confirm | DNA FID counter | others
CCc1ccc(NC(=O)Cc2c(C(=O)O)n(C)c3ccccc23)cc1 | 37 | – | – | – | – | 52 | –
COc1ccc(CCNC(=O)C2CC(=O)N(C3CCCC3)C2)cc1OC (centres undefined) | – | – | · | · | · | · | ·
CCOC(=O)CN1C(=O)S/C(=C/c2ccc(OCc3ccc(C(=O)O)cc3)cc2)C1=O | 42 | – | – | – | – | – | –
COc1ccc(OC)c2sc(NC(=O)c3ccc(S(=O)(=O)N(C)C)cc3)nc12 | 41 | – | · | – | – | – | –
Cc1c(C(=O)c2ccc(F)cc2F)c2ccccn2c1CCC#N | 49 | – | – | – | – | – | –
O=C(CN1CCCCC1)N1c2ccccc2Oc2ccccc21 | – | – | – | – | – | · | ·
Cc1nnc2sc(SCC(=O)Nc3nccs3)nn2c1=O | 40 | – | – | – | – | – | –
COc1ccc(OC)c(NC(=O)c2cc(S(=O)(=O)N(C)C)ccc2N2CCCC2)c1 | · | · | · | – | – | · | ·
O=C(N/N=C/C(Br)=C/c1ccccc1)c1ccncc1 | – | – | – | – | – | · | ·
Cc1ccccc1Cn1c(C)nc2ccc([N+](=O)[O-])cc2c1=O | – | – | – | – | – | · | ·
CCC(=O)N1CCCC(C(=O)c2ccc(-c3ccccc3)cc2)C1 (centres undefined) | – | – | – | – | – | · | ·
CNS(=O)(=O)c1cn(CC(=O)NCc2ccc(N(C)C)cc2)cc1S(=O)(=O)NC | – | – | – | – | – | · | ·
CCCCc1cc(=O)oc2cc(OCC(=O)NCC3CCC(C(=O)O)CC3)ccc12 (centres undefined) | – | – | · | – | – | · | ·
N#CC1=C(S)N(c2ccccc2)C(c2ccc(-c3ccccc3Cl)o2)NC1=O (centres undefined) | 42 | – | – | – | – | 51 | –
CC(C)N(C(=O)CSc1nn2c(=O)c(C(C)(C)C)nnc2s1)c1ccccc1 | – | – | · | – | – | · | ·
CC1(C)Cc2c(c(-c3ccco3)nc3sc4c(NCCCO)ncnc4c23)CO1 | 60 | – | · | – | – | – | –
CCOc1ccc(NCc2cc3cc(OC)ccc3[nH]c2=O)cc1 | 43 | – | – | – | – | – | –
Cc1ccc(NC(=O)CN(C)C(=O)Cc2ccc(Cl)cc2Cl)cc1 | – | – | – | – | – | · | ·
Cc1cccc(OCC(=O)N/N=C/C=C/c2ccco2)c1 | 43 | – | – | – | – | – | –
O=C(NCCCN1CCCC1=O)c1ccc(S(=O)(=O)Nc2cccc(C(F)(F)F)c2)cc1 | · | · | · | – | – | · | ·
Cc1c(O)ccc2c(CN3CCN(C/C=C/c4ccccc4)CC3)cc(=O)oc12 | – | – | – | – | – | · | ·
O=C(NCC1CCCO1)c1cc2nc(-c3ccco3)cc(C(F)(F)Cl)n2n1 (centres undefined) | 51 | – | – | – | – | – | –
CCOC(=O)c1ccc(N(C(=O)c2ccco2)C(C(=O)NC2CCCC2)c2ccncc2)cc1 (centres undefined) | – | – | – | – | – | · | ·
O=C1Nc2ccc(Br)cc2C12NNc1ccccc1O2 (centres undefined) | – | – | – | – | – | · | ·
CCC1=NN(C(=O)COc2ccccc2)C(O)(c2ccncc2)C1 (centres undefined) | – | – | – | – | – | · | ·
SMILES | HCV NS3 hel inh | HSP90 inh | Hep lipid drop | HSF1 activator | HSF1 inh | NS3 hel confirm | DNA FID counter | others
CCOc1cccc(C2C(C(=O)c3ccc(C)o3)=C(O)C(=O)N2Cc2ccccc2)c1 (centres undefined) | 62 | – | – | – | – | 79 | – | DNA FID DR=–
CC(=O)Oc1ccc(C23CC4CC(CC(C4)C2)C3)cc1C(=O)O | 40.3 | – | – | – | – | – | –
O=C(Nc1nc(-c2ccco2)c(-c2ccco2)s1)C1CC(=O)N(c2ccc3c(c2)OCCO3)C1 (centres undefined) | 40 | – | – | – | – | 72 | – | DNA FID DR=–
O=C(Cc1ccc(F)cc1)Nc1ccc(S(=O)(=O)N2CCCC2)cc1 | · | · | · | – | – | · | ·
Cn1cccc1CC(=O)NNC(=S)NC(=O)c1ccc(F)cc1 | 45 | – | – | – | – | – | –
O=C(NCCNc1ccc(Cl)cc1[N+](=O)[O-])c1ccccc1F | 41.1 | – | – | 50.9 | – | – | –
Cc1cccc(N=C2NC(=O)/C(=C/C=C/c3ccco3)S2)c1 | 44 | – | – | – | – | – | –
Cc1cc2ccccc2n1CCNC(=O)C(C)(C)C | · | · | – | – | – | · | ·
Cc1ccc(-c2csc(Cc3nc(-c4ccc5c(c4)CCC(=O)N5)cs3)n2)cc1 | 40 | – | – | – | – | – | –
O=C(Cn1c(=O)c2sccc2n(Cc2cccc([N+](=O)[O-])c2)c1=O)NCCc1ccccc1 | 44 | – | – | – | – | – | –
Cc1c(C(=O)c2ccc(Cl)c(Cl)c2)cnc2cc3c(cc12)OCO3 | – | – | – | – | – | · | ·
Cc1nnc(NC(=O)c2cc(-c3ccncc3)nc3c(C)cccc23)s1 | – | – | – | – | – | · | ·
O=c1cc(COc2ccccc2[N+](=O)[O-])nc2sccn12 | – | – | – | – | – | · | ·
Cc1cccc(-c2nnc(SCC(=O)Nc3ncccn3)n2C)c1 | – | – | – | – | – | · | ·
O=C(CC1SC(=O)N(c2ccccc2)C1=O)Nc1cccc2ccccc12 (centres undefined) | 45.5 | – | – | – | – | – | –
COc1cc(OC)c(OC)cc1/C=C1\CC(C)C/C(=C\c2cc(OC)c(OC)cc2OC)C1=O (centres undefined) | – | – | – | – | – | · | ·
O=C(Cc1ccccc1[N+](=O)[O-])NCC1(c2cccc3c2OCO3)OCCO1 | · | · | · | – | – | · | ·
Nc1c(C(=O)Nc2ccc(Br)cc2)sc2nc(-c3ccco3)ccc12 | 69 | – | · | – | – | – | –
CNCC(=O)Nc1c(C)n[nH]c1C | 40.0 | – | – | – | – | – | –
CCOC(=O)n1c(=O)n(C)c2ccc(Br)cc21 | 112.0 | – | – | – | – | – | –
CNCc1c(OCc2ccccc2)ccc2ccccc12 | – | – | – | – | – | · | ·
COc1cccc(NS(=O)(=O)c2ccc3c(c2)C2C=CCC2C(c2ccc(C(=O)O)cc2)N3)c1 (centres undefined) | 43 | – | – | – | – | 52 | 42
CC(C)(C)C(=O)Cn1ncc(Cl)c(Cl)c1=O | – | – | – | – | – | · | ·
Cc1ccc(C)c(-c2nnc(NC(=O)Cc3ccc(F)cc3)o2)c1 | 42 | – | – | – | – | – | –

Source: PubChem BioAssay
